# Calls of active or inactive are those of the source. No cut-off for these calls is given here.
# Legend:
# Mus musculus [1] = assay: Antiobesity activity in high fat diet-fed diabetic C57BL/6J Jms Slc mouse model assessed as weight gain/kcal at 2.6 mg/day administered with food for 4 weeks; assay type: functional
# How it was run: (§1)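 DIO male C57BL/6J Jms Slc mice were fed a 45%-fat HFD for 8 wk, then HFD with 0.1% w/w compound in feed (about 2.6 mg/day/mouse) for 4 wk. A 10%-fat LFD lean group ran throughout. Measures were weight gain, feed efficiency (weight gain/kcal ×100), and epididymal and retroperitoneal fat pad weights. n = 8/group; mean ± SEM; one-way ANOVA.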
# Mus musculus [2] = assay: Antiobesity activity in high fat diet-fed diabetic C57BL/6J Jms Slc mouse model assessed as decrease in retroperitoneal fat at 2.6 mg/day administered with food for 4 weeks; assay type: functional; how it was run: as §1
# Mus musculus [3] = assay: Toxicity in high fat diet-fed diabetic C57BL/6J Jms Slc mouse model assessed as change in weight of liver at 2.6 mg/day administered with food for 4 weeks; assay type: organism-based; conditions: in vivo, po, 672 h
# How it was run: (§2)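 At the end of the 4 wk in-feed dosing (about 2.6 mg/day/mouse in HFD), liver, kidney and lung weights were compared across the lean LFD, HFD control and treated groups.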
# Mus musculus [4] = assay: Toxicity in high fat diet-fed diabetic C57BL/6J Jms Slc mouse model assessed as change in weight of kidney at 2.6 mg/day administered with food for 4 weeks; assay type: organism-based; conditions: in vivo, po, 672 h; how it was run: as §2
# Mus musculus [5] = assay: Antiobesity activity in high fat diet-fed diabetic C57BL/6J Jms Slc mouse model assessed as decrease in total cholesterol level in serum at 2.6 mg/day administered with food for 4 weeks; assay type: functional
# How it was run: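 DIO mice were fed HFD for 8 wk, then HFD containing 0.1% w/w compound (about 2.6 mg/day/mouse) for 4 wk. At the end of feeding, mice were deprived of food overnight. Serum total cholesterol, triglyceride and NEFA were then measured. Values are mean ± SEM.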
# Mus musculus [6] = assay: Antidiabetic activity in high fat diet-fed diabetic C57BL/6J Jms Slc mouse model assessed as normalization of blood glucose level at 2.6 mg/day administered with food for 4 weeks measured 60 mins after last dose by glucose tolerance test; assay type: functional, organism-based
# How it was run: (§3)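 Mice were male C57BL/6J Jms Slc, 5 wk old after 1 wk acclimatization. They were fed a 45%-fat HFD for 8 wk, then HFD with compound mixed in (1.0 g/kg diet, about 2.6 mg/day/mouse, 78 mg/day/kg) for 4 wk. Each mouse was fasted 6 h from the start of the light cycle and fasting glucose was measured. Glucose 1.0 g/kg was then given i.p., with readings at 60 and 90 min.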
# Mus musculus [7] = assay: Antidiabetic activity in high fat diet-fed diabetic C57BL/6J Jms Slc mouse model assessed as normalization of fasting blood glucose level at 2.6 mg/day administered with food for 4 weeks measured 60 mins after last dose by glucose tolerance test in presence of glucose; assay type: functional, organism-based; how it was run: as §3
# Mus musculus [8] = assay: Antidiabetic activity in high fat diet-fed diabetic C57BL/6J Jms Slc mouse model assessed as normalization of fasting blood glucose level at 2.6 mg/day administered with food for 4 weeks measured 90 mins after last dose by glucose tolerance test in presence of glucose; assay type: functional, organism-based; how it was run: as §3
# Mus musculus [9] = assay: Antidiabetic activity in high fat diet-fed diabetic C57BL/6J Jms Slc mouse model assessed as normalization of fasting blood glucose level measured after 6 hrs of fasting at 2.6 mg/day administered with food for 4 weeks measured 90 mins after last dose by glucose tolerance test; assay type: functional, organism-based; how it was run: as §3
# [10] = Selectivity ratio of IC50 for membrane proximal catalytic domain of LAR-D1 to IC50 for PTP1B
# [11] = biological target: T1, Tyrosine-protein phosphatase non-receptor type 2 (Homo sapiens, UniProt P17706); assay: Inhibition of TC-PTP assessed as p-nitrophenol release from pNPP substrate preincubated for 10 mins
# T1 sequence (P17706 whole entry): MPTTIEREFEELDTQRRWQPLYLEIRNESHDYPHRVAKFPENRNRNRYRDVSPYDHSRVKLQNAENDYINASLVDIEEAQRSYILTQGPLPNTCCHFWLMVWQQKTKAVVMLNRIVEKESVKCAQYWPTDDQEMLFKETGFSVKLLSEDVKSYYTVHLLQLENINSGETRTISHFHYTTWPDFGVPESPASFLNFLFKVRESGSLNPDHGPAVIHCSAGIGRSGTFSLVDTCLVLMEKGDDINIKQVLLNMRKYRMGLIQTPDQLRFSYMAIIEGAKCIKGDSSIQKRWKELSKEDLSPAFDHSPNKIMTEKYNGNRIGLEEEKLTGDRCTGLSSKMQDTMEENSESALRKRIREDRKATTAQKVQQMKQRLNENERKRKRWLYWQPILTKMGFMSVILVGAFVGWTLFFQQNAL
# How it was run: (§4)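 IC50 values against the PTP panel, with enzymes prepared as described in the supplementary material. Values are means ± SD of two or more experiments.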
# [12] = biological target: Tyrosine-protein phosphatase non-receptor type 6 (Homo sapiens, UniProt P29350); assay: Inhibition of catalytic domain of SHP-1 expressed in Escherichia coli assessed as p-nitrophenol release from pNPP substrate preincubated for 10 mins; how it was run: as §4
# [13] = biological target: Receptor-type tyrosine-protein phosphatase F (Homo sapiens, UniProt P10586); assay: Inhibition of membrane proximal catalytic domain of LAR-D1 assessed as p-nitrophenol release from pNPP substrate preincubated for 10 mins; how it was run: as §4
# Receptor-type tyrosine-protein phosphatase F, sequence (P10586 whole entry, the tested form may be a part): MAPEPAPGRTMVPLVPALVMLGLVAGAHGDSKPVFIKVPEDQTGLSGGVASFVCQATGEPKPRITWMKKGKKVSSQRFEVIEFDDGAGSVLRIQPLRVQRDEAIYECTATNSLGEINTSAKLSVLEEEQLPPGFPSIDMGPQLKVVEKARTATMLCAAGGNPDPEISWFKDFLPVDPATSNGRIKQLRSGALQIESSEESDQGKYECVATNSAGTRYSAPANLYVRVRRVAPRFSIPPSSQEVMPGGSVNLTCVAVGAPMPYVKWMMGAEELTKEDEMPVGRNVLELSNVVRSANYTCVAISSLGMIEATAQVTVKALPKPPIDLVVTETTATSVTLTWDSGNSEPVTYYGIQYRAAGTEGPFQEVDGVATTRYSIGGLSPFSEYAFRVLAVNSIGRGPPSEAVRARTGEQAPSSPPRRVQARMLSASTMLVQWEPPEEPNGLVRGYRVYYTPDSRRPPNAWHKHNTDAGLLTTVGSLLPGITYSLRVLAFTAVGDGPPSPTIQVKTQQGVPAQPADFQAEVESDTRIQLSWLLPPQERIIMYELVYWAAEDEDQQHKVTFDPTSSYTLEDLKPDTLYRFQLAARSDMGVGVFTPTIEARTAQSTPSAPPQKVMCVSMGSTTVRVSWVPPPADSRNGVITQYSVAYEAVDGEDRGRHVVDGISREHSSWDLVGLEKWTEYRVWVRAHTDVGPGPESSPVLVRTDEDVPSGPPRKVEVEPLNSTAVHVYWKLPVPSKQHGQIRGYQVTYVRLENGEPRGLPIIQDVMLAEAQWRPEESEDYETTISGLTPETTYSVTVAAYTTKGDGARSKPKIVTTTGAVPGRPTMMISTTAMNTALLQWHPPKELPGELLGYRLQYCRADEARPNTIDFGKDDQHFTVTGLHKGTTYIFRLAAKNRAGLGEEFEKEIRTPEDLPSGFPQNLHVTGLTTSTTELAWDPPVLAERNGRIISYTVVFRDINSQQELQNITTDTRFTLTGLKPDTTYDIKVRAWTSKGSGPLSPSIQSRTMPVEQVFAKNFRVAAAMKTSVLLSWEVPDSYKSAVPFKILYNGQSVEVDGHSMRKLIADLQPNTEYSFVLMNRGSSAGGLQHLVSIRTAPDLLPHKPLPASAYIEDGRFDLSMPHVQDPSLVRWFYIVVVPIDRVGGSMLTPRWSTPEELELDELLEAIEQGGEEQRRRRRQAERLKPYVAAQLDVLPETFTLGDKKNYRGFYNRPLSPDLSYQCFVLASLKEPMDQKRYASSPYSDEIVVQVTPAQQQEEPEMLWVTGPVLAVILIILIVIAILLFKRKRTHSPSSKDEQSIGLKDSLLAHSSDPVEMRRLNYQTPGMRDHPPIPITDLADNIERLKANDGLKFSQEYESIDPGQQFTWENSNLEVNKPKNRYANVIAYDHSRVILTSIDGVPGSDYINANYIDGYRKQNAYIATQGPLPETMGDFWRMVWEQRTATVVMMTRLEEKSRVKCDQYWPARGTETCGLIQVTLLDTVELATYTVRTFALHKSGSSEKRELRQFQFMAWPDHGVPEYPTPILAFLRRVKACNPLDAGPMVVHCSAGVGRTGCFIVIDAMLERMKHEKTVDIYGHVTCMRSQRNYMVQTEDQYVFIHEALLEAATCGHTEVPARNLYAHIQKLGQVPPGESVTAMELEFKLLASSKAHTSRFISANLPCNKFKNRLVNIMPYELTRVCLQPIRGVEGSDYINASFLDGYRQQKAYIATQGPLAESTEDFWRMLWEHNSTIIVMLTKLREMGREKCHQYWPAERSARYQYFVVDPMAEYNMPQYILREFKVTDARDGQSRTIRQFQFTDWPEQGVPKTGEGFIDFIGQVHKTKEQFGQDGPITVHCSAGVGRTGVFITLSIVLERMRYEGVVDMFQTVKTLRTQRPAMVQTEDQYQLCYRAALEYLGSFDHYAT
# Tyrosine-protein phosphatase non-receptor type 6, sequence (P29350 whole entry, the tested form may be a part): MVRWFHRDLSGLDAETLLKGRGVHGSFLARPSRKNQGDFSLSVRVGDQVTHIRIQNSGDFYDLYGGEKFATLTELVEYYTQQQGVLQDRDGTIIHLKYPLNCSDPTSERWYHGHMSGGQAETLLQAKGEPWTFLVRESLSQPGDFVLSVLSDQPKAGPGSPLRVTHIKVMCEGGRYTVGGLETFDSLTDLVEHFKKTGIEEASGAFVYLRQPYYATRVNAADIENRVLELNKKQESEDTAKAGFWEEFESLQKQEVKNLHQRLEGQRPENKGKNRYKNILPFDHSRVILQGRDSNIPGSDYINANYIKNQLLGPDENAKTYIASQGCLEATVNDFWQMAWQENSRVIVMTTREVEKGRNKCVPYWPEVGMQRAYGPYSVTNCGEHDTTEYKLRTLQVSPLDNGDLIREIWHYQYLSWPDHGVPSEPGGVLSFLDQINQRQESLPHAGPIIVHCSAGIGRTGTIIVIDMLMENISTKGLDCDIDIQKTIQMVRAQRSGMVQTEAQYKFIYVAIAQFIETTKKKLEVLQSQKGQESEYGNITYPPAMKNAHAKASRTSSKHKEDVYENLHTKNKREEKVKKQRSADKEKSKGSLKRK
smiles,measurement,setting,value
Cc1ccc(S(=O)(=O)Oc2cc(OCc3ccc(C(F)(F)F)cc3)c(/C=C3\SC(=O)NC3=O)cc2Br)cc1,feed efficiency,Mus musculus [1],0.57 g/100 kcal
same,Activity,Mus musculus [2],0.43 g
same,Activity,Mus musculus [3],Non-toxic
same,Activity,Mus musculus [4],Non-toxic
same,Activity,Mus musculus [5],124 mg/dL
same,Activity,Mus musculus [6],Active
same,Activity,Mus musculus [7],inactive
same,Activity,Mus musculus [8],inactive
same,Activity,Mus musculus [9],inactive
same,Ratio IC50,[10],> 10
same,IC50,[11],19 µM
same,IC50,[12],3 µM
same,IC50,[13],> 100 µM

# From ChEMBL document CHEMBL1800016, “Novel thiazolidinedione derivatives with anti-obesity effects: dual action as PTP1B inhibitors and PPAR-γ activators” (Bioorg Med Chem Lett, 2010)
